Measurements taken from ChEMBL document CHEMBL4251569, “Camptothecin-psammaplin A hybrids as topoisomerase I and HDAC dual-action inhibitors” (Eur J Med Chem, 2018).

Columns and labels:
[1] = system: Mus musculus; experiment: Toxicity in CD1 nude mouse xenografted with human MM473 cells assessed as body weight loss at 90 mg/kg, iv administered every 4 days per week for 3 weeks measured during compound dosing and on day 40 post last dose; type: organism-based; details: in vivo
In short: (§1)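 MM473 mesothelioma cells (F-10, 10% FBS, G418; mycoplasma-checked, >95% viable) injected intrapleurally, 1x10⁶ in 200 µl M199 per CD-1 nude mouse. Treatment i.v. from day 15 when tumours were growing, in 10% 1:1 ethanol–Cremophor in saline, q4dx3w; vehicle control. Tumour burden followed weekly by IVIS bioluminescence after i.p. D-luciferin (100 µL/10 g), as average radiance; body weight recorded.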

[2] = biological target: Histone deacetylase 4 (Homo sapiens, UniProt P56524); experiment: Inhibition of HDAC4 (unknown origin) using fluorogenic substrate after 1 to 2 hrs by fluorescence assay
In short: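 Purified HDAC4 preincubated with compound (10 concentrations from 10 µM, triplicate, final 1% DMSO) in 50 mM Tris-HCl pH 8.0, 137 mM NaCl, 2.7 mM KCl, 1 mM MgCl2, 1 mg/ml BSA. Class 2a trifluoroacetyl-lysine fluorogenic substrate added and incubated 1–2 h at 30 °C. Developer with TMP269 stops the reaction; fluorescence read at ex 360/em 460 at plateau. Activity is relative to DMSO, and IC50 comes from a sigmoidal fit.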

[3] = cells; type: functional, cell-based; details: Homo sapiens, 72 h
[4] = system: MM473; experiment: Cell cycle arrest in human MM473 cells assessed as accumulation at G2/M phase at 4 uM after 72 hrs by propidium iodide staining-based flow cytometric method (reference value: 4.6%); type: functional
[5] = system: A2780; experiment: cells; type: functional, cell-based; details: Homo sapiens, A2780, 72 h
[6] = Cell cycle arrest in human MM487 cells assessed as accumulation at G0/G1 phase at 0.3 uM after 24 hrs by propidium iodide staining-based flow cytometric method (reference value: 57.9%); type: functional
[7] = system: MM473; experiment: Antitumor activity against human MM473 cells xenografted in CD1 nude mouse assessed as inhibition of tumor volume at 90 mg/kg, iv administered every 4 days per week for 3 weeks measured 10 days post last dose by luciferase reporter assay relative to vehicle-treated control; type: functional; in short: as §1
[8] = system: HT-29; experiment: Antiproliferative activity against human HT-29 cells after 72 hrs by SRB assay; type: functional, cell-based; details: HT-29, 72 h
[9] = system: NB-4; experiment: cells; type: functional, cell-based; details: Homo sapiens, NB-4, 72 h
[10] = Cell cycle arrest in human MM487 cells assessed as accumulation at S phase at 0.3 uM after 24 hrs by propidium iodide staining-based flow cytometric method (reference value: 25.2%); type: functional
[11] = system: MM473; experiment: Cell cycle arrest in human MM473 cells assessed as accumulation at G0/G1 phase at 4 uM after 24 hrs by propidium iodide staining-based flow cytometric method (reference value: 54.5%); type: functional
[12] = Cell cycle arrest in human MM487 cells assessed as accumulation at G2/M phase at 0.3 uM after 72 hrs by propidium iodide staining-based flow cytometric method (reference value: 5.4%); type: functional
[13] = Cell cycle arrest in human MM487 cells assessed as accumulation at S phase at 0.3 uM after 72 hrs by propidium iodide staining-based flow cytometric method (reference value: 14.6%); type: functional
[14] = system: KM-H2; experiment: cells; details: Homo sapiens, KM-H2, 72 h
[15] = Cell cycle arrest in human MM487 cells assessed as accumulation at G0/G1 phase at 0.3 uM after 48 hrs by propidium iodide staining-based flow cytometric method (reference value: 73.8%); type: functional
[16] = system: MM473; experiment: Cell cycle arrest in human MM473 cells assessed as accumulation at G0/G1 phase at 4 uM after 48 hrs by propidium iodide staining-based flow cytometric method (reference value: 71.8%); type: functional
[17] = system: L-428; experiment: cells; type: functional, cell-based; details: Homo sapiens, L-428, 72 h
[18] = system: MM473; experiment: Induction of apoptosis in human MM473 cells at 4 uM after 48 hrs by propidium iodide staining-based flow cytometric method (reference value: […]); type: functional
[19] = cells; type: functional, cell-based; details: Homo sapiens, MM487, 72 h
[20] = Induction of apoptosis in human MM487 cells at 0.3 uM after 48 hrs by propidium iodide staining-based flow cytometric method (reference value: 0.3%); type: functional
[21] = system: JeKo-1; experiment: cells; type: functional, cell-based; details: Homo sapiens, JeKo-1, 72 h
[22] = system: DU-145; experiment: cells; type: functional, cell-based; details: Homo sapiens, DU-145, 72 h
[23] = biological target: Histone deacetylase 2 (Homo sapiens, UniProt Q92769); experiment: Inhibition of HDAC2 (unknown origin) using RHKK(Ac)AMC as substrate after 1 to 2 hrs by fluorescence assay
[24] = system: A-431; experiment: cells; type: functional, cell-based; details: Homo sapiens, A-431, 72 h
[25] = system: CAPAN-1; experiment: cells; type: functional, cell-based; details: Homo sapiens, CAPAN-1, 72 h
[26] = biological target: Protein deacetylase HDAC6 (Homo sapiens, UniProt Q9UBN7); experiment: Inhibition of HDAC6 (unknown origin) using RHKK(Ac)AMC as substrate after 1 to 2 hrs by fluorescence assay
[27] = system: MM473; experiment: Cell cycle arrest in human MM473 cells assessed as accumulation at S phase at 4 uM after 48 hrs by propidium iodide staining-based flow cytometric method (reference value: 23.9%); type: functional
[28] = Induction of apoptosis in human MM487 cells at 0.3 uM after 72 hrs by propidium iodide staining-based flow cytometric method (reference value: 0.6%); type: functional
[29] = biological target: Histone deacetylase 1 (Homo sapiens, UniProt Q13547); experiment: Inhibition of HDAC1 (unknown origin) using RHKK(Ac)AMC as substrate after 1 to 2 hrs by fluorescence assay
[30] = cells; type: functional, cell-based; details: Homo sapiens, MINO, 72 h
[31] = system: MM473; experiment: Cell cycle arrest in human MM473 cells assessed as accumulation at S phase at 4 uM after 24 hrs by propidium iodide staining-based flow cytometric method (reference value: 29.8%); type: functional
[32] = system: OCI-Ly3; experiment: cells; details: Homo sapiens, OCI-Ly3, 72 h
[33] = system: MM473; experiment: Induction of apoptosis in human MM473 cells at 4 uM after 72 hrs by propidium iodide staining-based flow cytometric method (reference value: 1.4%); type: functional
[34] = biological target: Polyamine deacetylase HDAC10 (Homo sapiens, UniProt Q969S8); experiment: Inhibition of HDAC10 (unknown origin) using RHKK(Ac)AMC as substrate after 1 to 2 hrs by fluorescence assay
[35] = system: MM473; experiment: Cell cycle arrest in human MM473 cells assessed as accumulation at G0/G1 phase at 4 uM after 72 hrs by propidium iodide staining-based flow cytometric method (reference value: 80.2%); type: functional

Histone deacetylase 4, sequence (P56524 whole entry): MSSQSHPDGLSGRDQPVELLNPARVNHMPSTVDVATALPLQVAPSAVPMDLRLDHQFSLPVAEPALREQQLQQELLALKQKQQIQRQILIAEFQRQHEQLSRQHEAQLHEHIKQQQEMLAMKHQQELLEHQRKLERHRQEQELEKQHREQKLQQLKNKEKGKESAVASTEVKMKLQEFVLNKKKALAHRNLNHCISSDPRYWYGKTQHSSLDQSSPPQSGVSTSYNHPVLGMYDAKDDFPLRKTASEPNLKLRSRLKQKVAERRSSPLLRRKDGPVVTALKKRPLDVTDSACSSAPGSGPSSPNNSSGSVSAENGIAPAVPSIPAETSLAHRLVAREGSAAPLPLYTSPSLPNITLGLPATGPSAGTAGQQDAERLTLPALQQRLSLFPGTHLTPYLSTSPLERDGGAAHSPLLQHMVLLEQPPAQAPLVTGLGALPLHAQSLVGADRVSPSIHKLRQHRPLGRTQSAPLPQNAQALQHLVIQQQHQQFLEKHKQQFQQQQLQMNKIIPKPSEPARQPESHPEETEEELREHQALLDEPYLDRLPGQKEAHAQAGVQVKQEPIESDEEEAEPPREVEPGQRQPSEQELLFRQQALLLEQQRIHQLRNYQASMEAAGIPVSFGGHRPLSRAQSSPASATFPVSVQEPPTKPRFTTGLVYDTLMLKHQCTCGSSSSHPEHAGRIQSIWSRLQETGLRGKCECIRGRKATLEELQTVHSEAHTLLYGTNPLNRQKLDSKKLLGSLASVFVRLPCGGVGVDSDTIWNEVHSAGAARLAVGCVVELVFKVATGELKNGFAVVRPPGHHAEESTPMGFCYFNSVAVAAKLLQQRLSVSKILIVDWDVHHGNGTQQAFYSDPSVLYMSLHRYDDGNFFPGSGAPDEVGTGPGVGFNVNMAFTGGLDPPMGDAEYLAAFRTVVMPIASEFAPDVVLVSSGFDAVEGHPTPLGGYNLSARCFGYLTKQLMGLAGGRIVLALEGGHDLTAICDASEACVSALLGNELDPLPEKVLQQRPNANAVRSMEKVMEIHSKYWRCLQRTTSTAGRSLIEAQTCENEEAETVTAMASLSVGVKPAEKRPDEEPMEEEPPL
Protein deacetylase HDAC6, sequence (Q9UBN7 whole entry): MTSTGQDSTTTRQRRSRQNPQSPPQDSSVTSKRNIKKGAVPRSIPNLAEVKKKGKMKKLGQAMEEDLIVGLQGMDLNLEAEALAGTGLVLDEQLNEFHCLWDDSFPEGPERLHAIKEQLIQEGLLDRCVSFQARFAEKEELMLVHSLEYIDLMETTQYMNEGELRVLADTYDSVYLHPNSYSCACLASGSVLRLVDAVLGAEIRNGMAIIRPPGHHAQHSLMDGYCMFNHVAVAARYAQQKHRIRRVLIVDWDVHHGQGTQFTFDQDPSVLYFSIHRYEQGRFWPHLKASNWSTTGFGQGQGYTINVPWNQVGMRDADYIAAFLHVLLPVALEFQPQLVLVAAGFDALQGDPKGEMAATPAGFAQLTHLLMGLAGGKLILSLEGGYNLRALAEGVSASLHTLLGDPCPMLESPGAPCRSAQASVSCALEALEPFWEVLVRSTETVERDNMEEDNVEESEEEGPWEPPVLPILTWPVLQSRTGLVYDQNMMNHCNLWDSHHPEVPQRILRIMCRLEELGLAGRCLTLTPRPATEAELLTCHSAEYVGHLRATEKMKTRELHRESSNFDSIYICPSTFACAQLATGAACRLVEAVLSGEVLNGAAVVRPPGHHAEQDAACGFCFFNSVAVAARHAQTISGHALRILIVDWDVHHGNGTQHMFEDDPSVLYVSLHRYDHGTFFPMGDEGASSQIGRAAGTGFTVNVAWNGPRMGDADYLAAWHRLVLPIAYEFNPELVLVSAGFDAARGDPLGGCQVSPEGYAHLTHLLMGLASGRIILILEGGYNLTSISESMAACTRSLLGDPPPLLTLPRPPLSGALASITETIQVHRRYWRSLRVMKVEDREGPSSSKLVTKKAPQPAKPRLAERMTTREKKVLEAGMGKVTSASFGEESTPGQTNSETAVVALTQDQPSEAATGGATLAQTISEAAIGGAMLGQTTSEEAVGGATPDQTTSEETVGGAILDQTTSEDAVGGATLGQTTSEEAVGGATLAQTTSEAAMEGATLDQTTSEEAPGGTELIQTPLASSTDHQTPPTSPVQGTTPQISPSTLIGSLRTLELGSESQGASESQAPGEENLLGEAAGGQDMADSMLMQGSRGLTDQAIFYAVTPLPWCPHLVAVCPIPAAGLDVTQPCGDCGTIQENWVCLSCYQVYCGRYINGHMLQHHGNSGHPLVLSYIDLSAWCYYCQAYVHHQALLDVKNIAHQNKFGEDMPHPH
Histone deacetylase 1, sequence (Q13547 whole entry): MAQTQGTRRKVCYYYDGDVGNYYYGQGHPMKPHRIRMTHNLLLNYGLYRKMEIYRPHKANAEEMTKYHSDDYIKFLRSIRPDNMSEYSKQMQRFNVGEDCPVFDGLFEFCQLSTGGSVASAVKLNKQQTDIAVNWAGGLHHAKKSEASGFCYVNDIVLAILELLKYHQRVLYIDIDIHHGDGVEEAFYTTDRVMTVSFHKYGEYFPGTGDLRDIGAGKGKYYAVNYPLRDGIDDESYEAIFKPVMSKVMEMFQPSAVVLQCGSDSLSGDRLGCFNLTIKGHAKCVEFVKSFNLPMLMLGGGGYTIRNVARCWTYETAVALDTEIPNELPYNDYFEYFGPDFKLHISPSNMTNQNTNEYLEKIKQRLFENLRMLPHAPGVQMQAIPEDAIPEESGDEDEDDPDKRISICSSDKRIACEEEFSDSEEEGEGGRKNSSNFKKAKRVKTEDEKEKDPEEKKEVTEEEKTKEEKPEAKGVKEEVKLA
Polyamine deacetylase HDAC10, sequence (Q969S8 whole entry): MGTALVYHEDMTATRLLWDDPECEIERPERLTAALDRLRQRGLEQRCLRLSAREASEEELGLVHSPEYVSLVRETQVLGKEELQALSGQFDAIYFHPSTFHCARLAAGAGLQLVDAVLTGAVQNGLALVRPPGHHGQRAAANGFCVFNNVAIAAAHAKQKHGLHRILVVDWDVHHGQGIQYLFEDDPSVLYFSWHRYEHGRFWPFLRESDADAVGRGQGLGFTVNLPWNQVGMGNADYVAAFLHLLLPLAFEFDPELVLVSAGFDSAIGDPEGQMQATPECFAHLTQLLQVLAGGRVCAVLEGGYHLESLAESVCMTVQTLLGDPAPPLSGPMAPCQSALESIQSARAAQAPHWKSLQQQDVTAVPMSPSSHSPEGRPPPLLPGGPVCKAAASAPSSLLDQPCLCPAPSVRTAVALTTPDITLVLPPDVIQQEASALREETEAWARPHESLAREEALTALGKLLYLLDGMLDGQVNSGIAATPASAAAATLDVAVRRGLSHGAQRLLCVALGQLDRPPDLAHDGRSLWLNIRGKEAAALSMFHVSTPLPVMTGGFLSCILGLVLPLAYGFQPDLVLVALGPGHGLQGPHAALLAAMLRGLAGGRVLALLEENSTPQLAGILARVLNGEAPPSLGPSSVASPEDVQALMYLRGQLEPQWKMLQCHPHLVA
Histone deacetylase 2, sequence (Q92769 whole entry): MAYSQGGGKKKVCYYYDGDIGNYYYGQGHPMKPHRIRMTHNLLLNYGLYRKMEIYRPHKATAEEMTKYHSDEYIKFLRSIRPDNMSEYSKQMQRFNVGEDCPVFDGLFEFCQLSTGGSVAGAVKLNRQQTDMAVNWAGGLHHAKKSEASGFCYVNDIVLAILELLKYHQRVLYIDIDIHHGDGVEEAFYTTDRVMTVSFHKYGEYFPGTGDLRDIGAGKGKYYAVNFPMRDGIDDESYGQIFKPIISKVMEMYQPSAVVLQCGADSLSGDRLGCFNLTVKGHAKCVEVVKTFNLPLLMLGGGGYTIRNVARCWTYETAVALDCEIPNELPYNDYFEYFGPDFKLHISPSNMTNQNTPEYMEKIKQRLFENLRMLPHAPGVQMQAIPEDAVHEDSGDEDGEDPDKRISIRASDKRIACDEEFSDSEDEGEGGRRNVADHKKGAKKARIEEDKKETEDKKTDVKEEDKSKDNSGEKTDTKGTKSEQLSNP

**Q.** With CC[C@@]1(O)C(=O)OCc2c1cc1n(c2=O)Cc2c-1nc1ccccc1c2/C=N/OCCCCCC(=O)NCCSSCCNC(=O)/C(Cc1ccc(O)c(Br)c1)=N\O as the compound, how does the Activity [1] read?
**A.** The Activity was “Non-Toxic”.

**Q.** And the IC50 [2]?
**A.** The IC50 was “Not Active”.

**Q.** What about the IC50 [3] of the same compound?
**A.** The IC50 was 300 nM.

**Q.** And the Activity [4]?
**A.** Its Activity is 14.5%.

**Q.** And the IC50 [5]?
**A.** The IC50 was 220 nM.

**Q.** And the Activity [6]?
**A.** The Activity was 20.6%.

**Q.** And the inhibition in vivo at 90 mg/kg [7]?
**A.** The inhibition in vivo at 90 mg/kg was 78%.

**Q.** And the IC50 [8]?
**A.** The IC50 was 660 nM.

**Q.** What about the IC50 [9] of the same compound?
**A.** The IC50 was 47 nM.

**Q.** What about the Activity [10] of the same compound?
**A.** The Activity was 77.62%.

**Q.** What about the Activity [11] of the same compound?
**A.** Its Activity is 28%.

**Q.** And the Activity [12]?
**A.** The Activity was 21.2%.

**Q.** And the Activity [13]?
**A.** The Activity was 59.2%.

**Q.** What about the IC50 [14] of the same compound?
**A.** Its IC50 is 280 nM.

**Q.** And the Activity [15]?
**A.** The Activity was 16.5%.

**Q.** What about the Activity [16] of the same compound?
**A.** Its Activity is 4.5%.

**Q.** And the IC50 [17]?
**A.** The IC50 was 600 nM.

**Q.** What about the Activity [18] of the same compound?
**A.** Its Activity is 9.9%.

**Q.** What about the IC50 [19] of the same compound?
**A.** The IC50 was 130 nM.

**Q.** And the Activity [20]?
**A.** Its Activity is 13.1%.

**Q.** And the IC50 [21]?
**A.** The IC50 was 60 nM.

**Q.** What about the IC50 [22] of the same compound?
**A.** The IC50 was 110 nM.

**Q.** And the IC50 [23]?
**A.** The IC50 was 327 nM.

**Q.** And the IC50 [24]?
**A.** The IC50 was 180 nM.

**Q.** What about the IC50 [25] of the same compound?
**A.** The IC50 was 50 nM.

**Q.** What about the IC50 [26] of the same compound?
**A.** Its IC50 is 709 nM.

**Q.** What about the Activity [27] of the same compound?
**A.** Its Activity is 83.5%.

**Q.** What about the Activity [28] of the same compound?
**A.** Its Activity is 25.4%.

**Q.** And the IC50 [29]?
**A.** The IC50 was 150 nM.

**Q.** What about the IC50 [30] of the same compound?
**A.** Its IC50 is 35 nM.

**Q.** And the Activity [31]?
**A.** Its Activity is 58.97%.

**Q.** And the IC50 [32]?
**A.** The IC50 was 100 nM.

**Q.** What about the Activity [33] of the same compound?
**A.** Its Activity is 11%.

**Q.** What about the IC50 [34] of the same compound?
**A.** The IC50 was 7.55 nM.

**Q.** What about the Activity [35] of the same compound?
**A.** Its Activity is 6.2%.
